Assay results as given in ChEMBL document CHEMBL4350961, “Discovery of Pyrrolo[3,2- d]pyrimidin-4-one Derivatives as a New Class of Potent and Cell-Active Inhibitors of P300/CBP-Associated Factor Bromodomain” (J Med Chem, 2019).
The source made the active and inactive calls. The calls are words filed in the database; no cut-off is given here.

Key:
[1] = system: MEF; experiment: Effect on plekhb1 gene expression in MEF cells at 2.5 uM measured after 48 hrs by RNA-sequencing analysis relative to control; format: functional, Mus musculus
How it was run: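 MEF cells treated for 48 h with test compound, with (S,S) enantiomer at 2.5 µM as negative control and DMSO as blank; total RNA (TRIzol, n = 3 per set) analysed by RNA-seq; genes counted as changed at >1.5-fold, p < 0.05, relative to blank control.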

[2] = system: MEF; experiment: Effect on Gabra3 gene expression in MEF cells at 2.5 uM measured after 48 hrs by RNA-sequencing analysis relative to control; format: functional, Mus musculus
How it was run: (§1)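 Mouse embryonic fibroblasts treated 48 h; negative-control enantiomer at 2.5 µM, DMSO as blank. Total RNA extracted with TRIzol, checked by NanoDrop, then RNA-seq with n = 3 per set. Genes called changed at >1.5-fold with p < 0.05 against blank.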

[3] = system: Angiopoietin-1 receptor (Homo sapiens), Q02763 [Q939H,Q940H]; experiment: Inhibition of human Tie2 Q939H/Q940H mutant (771 to end residues) using poly(Glu, Tyr) 4:1 as substrate measured after 40 mins in presence of [gamma33P]ATP by scintillation counting method
[4] = biological target: Mitogen-activated protein kinase 10 (Homo sapiens) (UniProt P53779); experiment: Inhibition of recombinant full-length human JNK3 at 10 uM using peptide substrate measured after 40 mins in presence of [gamma33P]ATP by scintillation counting method
[5] = system: MEF; experiment: Effect on Zfp551 gene expression in MEF cells at 2.5 uM measured after 48 hrs by RNA-sequencing analysis relative to control; format: functional, Mus musculus; how it was run: as §1
[6] = system: MEF; experiment: Effect on Erv3 gene expression in MEF cells at 2.5 uM measured after 48 hrs by RNA-sequencing analysis relative to control; format: functional, Mus musculus; how it was run: as §1
[7] = system: MEF; experiment: Effect on Ttbk1 gene expression in MEF cells at 2.5 uM measured after 48 hrs by RNA-sequencing analysis relative to control; format: functional, Mus musculus; how it was run: as §1
[8] = biological target: Transient receptor potential cation channel subfamily M member 7 (Homo sapiens) (UniProt Q96QT4); experiment: Inhibition of recombinant human CHAK1 (1180 to end residues) at 10 uM using myelin basic protein as substrate measured after 40 mins in presence of [gamma33P]ATP by scintillation counting method
[9] = system: MEF; experiment: Effect on Dmrta2 gene expression in MEF cells at 2.5 uM measured after 48 hrs by RNA-sequencing analysis relative to control; format: functional, Mus musculus; how it was run: as §1
[10] = system: MEF; experiment: Effect on Hpgd gene expression in MEF cells at 2.5 uM measured after 48 hrs by RNA-sequencing analysis relative to control; format: functional, Mus musculus; how it was run: as §1
[11] = system: MEF; experiment: Effect on Fmn2 gene expression in MEF cells at 2.5 uM measured after 48 hrs by RNA-sequencing analysis relative to control; format: functional, Mus musculus; how it was run: as §1
[12] = biological target: Muscle, skeletal receptor tyrosine-protein kinase (Homo sapiens) (UniProt O15146); experiment: Inhibition of recombinant human MuSK (530 to end residues) at 10 uM using myelin basic protein as substrate measured after 40 mins in presence of [gamma33P]ATP by scintillation counting method
[13] = biological target: Protein kinase C delta type (Homo sapiens) (UniProt Q05655); experiment: Inhibition of recombinant human PKCdelta (2 to end residues) at 10 uM using ERMRPRKRQGSVRRRV as substrate measured after 40 mins in presence of [gamma33P]ATP by scintillation counting method
[14] = system: MEF; experiment: Effect on Tfap4 gene expression in MEF cells at 2.5 uM measured after 48 hrs by RNA-sequencing analysis relative to control; format: functional, Mus musculus; how it was run: as §1
[15] = system: MEF; experiment: Effect on Gm3173 gene expression in MEF cells at 2.5 uM measured after 48 hrs by RNA-sequencing analysis relative to control; format: functional, Mus musculus; how it was run: as §1
[16] = system: MEF; experiment: Effect on Kcnk10 gene expression in MEF cells at 2.5 uM measured after 48 hrs by RNA-sequencing analysis relative to control; format: functional, Mus musculus; how it was run: as §1
[17] = system: MEF; experiment: Effect on Aatk gene expression in MEF cells at 2.5 uM measured after 48 hrs by RNA-sequencing analysis relative to control; format: functional, Mus musculus; how it was run: as §1
[18] = system: MEF; experiment: Effect on Tnnt2 gene expression in MEF cells at 2.5 uM measured after 48 hrs by RNA-sequencing analysis relative to control; format: functional, Mus musculus; how it was run: as §1
[19] = biological target: Serine/threonine-protein kinase N2 (Homo sapiens) (UniProt Q16513); experiment: Inhibition of human PRK2 (501 to end residues) using AKRRRLSSLRA as substrate measured after 40 mins in presence of [gamma33P]ATP by scintillation counting method
How it was run: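 Kinase panel of 422 kinases screened by Eurofins KinaseProfiler at a single test-compound concentration of 10 µM.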

[20] = biological target: G protein-coupled receptor kinase 3 (Homo sapiens) (UniProt P35626); experiment: Inhibition of recombinant full-length human GRK3 at 10 uM using casein as substrate measured after 40 mins in presence of [gamma33P]ATP by scintillation counting method
[21] = system: MEF; experiment: Effect on Bmp3 gene expression in MEF cells at 2.5 uM measured after 48 hrs by RNA-sequencing analysis relative to control; format: functional, Mus musculus; how it was run: as §1
[22] = biological target: Cyclin-dependent kinase 5/CDK5 activator 1 (Homo sapiens) (UniProt Q00535+Q15078); experiment: Inhibition of recombinant full-length human CDK5/p35 at 10 uM using histone H1 as substrate measured after 40 mins in presence of [gamma33P]ATP by scintillation counting method; format: protein-complex assay
[23] = system: MEF; experiment: Effect on Tnfsf15 gene expression in MEF cells at 2.5 uM measured after 48 hrs by RNA-sequencing analysis relative to control; format: functional, Mus musculus; how it was run: as §1
[24] = system: MEF; experiment: Effect on Pyhin1 gene expression in MEF cells at 2.5 uM measured after 48 hrs by RNA-sequencing analysis relative to control; format: functional, Mus musculus; how it was run: as §1
[25] = system: MEF; experiment: Effect on Acod1 gene expression in MEF cells at 2.5 uM measured after 48 hrs by RNA-sequencing analysis relative to control; format: functional, Mus musculus; how it was run: as §1
[26] = system: Ribosomal protein S6 kinase beta-1 (Homo sapiens), P23443 [T412E]; experiment: Inhibition of recombinant human p70S6K T412E mutant (1 to 421 residues) at 10 uM using KKRNRTLTV as substrate measured after 40 mins in presence of [gamma33P]ATP by scintillation counting method
[27] = biological target: Histone acetyltransferase KAT2B (Homo sapiens, UniProt Q92831); experiment: Binding affinity to human N-terminal His-tagged PCAF by isothermal titration calorimetry
[28] = system: Epidermal growth factor receptor (Homo sapiens), P00533 [L861Q]; experiment: Inhibition of recombinant human EGFR L861Q mutant (696 to end residues) at 10 uM using poly(Glu, Tyr) 4:1 as substrate measured after 40 mins in presence of [gamma33P]ATP by scintillation counting method
[29] = system: Mast/stem cell growth factor receptor Kit (Homo sapiens), P10721 [V654A]; experiment: Inhibition of recombinant human c-Kit V654A mutant (544 to end residues) at 10 uM using GGMEDIYFEFMGGKKK as substrate measured after 40 mins in presence of [gamma33P]ATP by scintillation counting method
[30] = biological target: Serine/threonine-protein kinase 10 (Homo sapiens) (UniProt O94804); experiment: Inhibition of recombinant human LOK (1 to 348 residues) at 10 uM using RLGRDKYKTLRQIRQ as substrate measured after 40 mins in presence of [gamma33P]ATP by scintillation counting method
Sequence of Serine/threonine-protein kinase 10 (Homo sapiens) (O94804 whole entry, looked up, the tested form may be a part): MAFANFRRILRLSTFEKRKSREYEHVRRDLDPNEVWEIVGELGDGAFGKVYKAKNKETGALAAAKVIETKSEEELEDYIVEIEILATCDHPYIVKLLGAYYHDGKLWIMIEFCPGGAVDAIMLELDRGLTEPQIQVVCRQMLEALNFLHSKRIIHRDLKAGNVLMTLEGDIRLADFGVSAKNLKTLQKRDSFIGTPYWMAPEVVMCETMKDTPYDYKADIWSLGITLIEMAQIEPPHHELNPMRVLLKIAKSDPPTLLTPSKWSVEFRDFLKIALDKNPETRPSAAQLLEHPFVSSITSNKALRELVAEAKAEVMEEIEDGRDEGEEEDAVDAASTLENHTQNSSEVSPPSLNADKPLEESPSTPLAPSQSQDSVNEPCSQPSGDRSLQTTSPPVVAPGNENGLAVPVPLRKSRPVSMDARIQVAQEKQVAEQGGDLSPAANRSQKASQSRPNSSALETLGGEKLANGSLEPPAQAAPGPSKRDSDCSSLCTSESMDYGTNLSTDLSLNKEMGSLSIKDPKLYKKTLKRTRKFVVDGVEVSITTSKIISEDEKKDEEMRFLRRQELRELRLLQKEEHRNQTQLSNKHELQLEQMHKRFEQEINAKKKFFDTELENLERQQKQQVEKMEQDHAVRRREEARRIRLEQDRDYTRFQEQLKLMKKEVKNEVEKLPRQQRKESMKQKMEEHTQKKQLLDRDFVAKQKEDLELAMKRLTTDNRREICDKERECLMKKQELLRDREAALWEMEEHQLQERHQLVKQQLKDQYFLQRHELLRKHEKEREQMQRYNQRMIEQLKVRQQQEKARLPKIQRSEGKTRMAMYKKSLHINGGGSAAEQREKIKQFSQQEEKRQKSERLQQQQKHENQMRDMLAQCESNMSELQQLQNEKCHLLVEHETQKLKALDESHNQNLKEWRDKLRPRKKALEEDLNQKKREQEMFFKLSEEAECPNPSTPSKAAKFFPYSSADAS

Sequence of Histone acetyltransferase KAT2B (Q92831 whole entry): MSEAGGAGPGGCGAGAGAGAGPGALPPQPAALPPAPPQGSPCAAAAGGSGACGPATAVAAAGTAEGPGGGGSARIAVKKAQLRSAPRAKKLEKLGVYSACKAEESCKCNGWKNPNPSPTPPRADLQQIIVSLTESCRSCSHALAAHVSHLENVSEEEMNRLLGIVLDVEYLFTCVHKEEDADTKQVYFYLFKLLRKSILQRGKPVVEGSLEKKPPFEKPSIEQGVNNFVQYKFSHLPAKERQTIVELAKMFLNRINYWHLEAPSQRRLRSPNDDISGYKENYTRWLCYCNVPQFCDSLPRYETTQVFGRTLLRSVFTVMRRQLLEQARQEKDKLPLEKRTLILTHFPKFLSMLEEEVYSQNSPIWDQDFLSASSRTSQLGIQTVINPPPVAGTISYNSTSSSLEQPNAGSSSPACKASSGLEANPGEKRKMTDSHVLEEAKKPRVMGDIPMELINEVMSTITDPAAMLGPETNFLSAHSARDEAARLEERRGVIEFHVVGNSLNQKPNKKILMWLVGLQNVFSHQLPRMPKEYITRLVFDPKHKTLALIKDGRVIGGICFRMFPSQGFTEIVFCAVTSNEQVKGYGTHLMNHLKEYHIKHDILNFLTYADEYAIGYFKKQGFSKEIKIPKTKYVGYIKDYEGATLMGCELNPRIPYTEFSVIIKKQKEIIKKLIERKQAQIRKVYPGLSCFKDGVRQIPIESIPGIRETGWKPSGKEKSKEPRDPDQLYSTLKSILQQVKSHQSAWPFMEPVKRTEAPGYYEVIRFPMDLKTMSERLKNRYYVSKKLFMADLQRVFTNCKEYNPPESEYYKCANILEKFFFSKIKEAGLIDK
Sequence of Muscle, skeletal receptor tyrosine-protein kinase (Homo sapiens) (O15146 whole entry): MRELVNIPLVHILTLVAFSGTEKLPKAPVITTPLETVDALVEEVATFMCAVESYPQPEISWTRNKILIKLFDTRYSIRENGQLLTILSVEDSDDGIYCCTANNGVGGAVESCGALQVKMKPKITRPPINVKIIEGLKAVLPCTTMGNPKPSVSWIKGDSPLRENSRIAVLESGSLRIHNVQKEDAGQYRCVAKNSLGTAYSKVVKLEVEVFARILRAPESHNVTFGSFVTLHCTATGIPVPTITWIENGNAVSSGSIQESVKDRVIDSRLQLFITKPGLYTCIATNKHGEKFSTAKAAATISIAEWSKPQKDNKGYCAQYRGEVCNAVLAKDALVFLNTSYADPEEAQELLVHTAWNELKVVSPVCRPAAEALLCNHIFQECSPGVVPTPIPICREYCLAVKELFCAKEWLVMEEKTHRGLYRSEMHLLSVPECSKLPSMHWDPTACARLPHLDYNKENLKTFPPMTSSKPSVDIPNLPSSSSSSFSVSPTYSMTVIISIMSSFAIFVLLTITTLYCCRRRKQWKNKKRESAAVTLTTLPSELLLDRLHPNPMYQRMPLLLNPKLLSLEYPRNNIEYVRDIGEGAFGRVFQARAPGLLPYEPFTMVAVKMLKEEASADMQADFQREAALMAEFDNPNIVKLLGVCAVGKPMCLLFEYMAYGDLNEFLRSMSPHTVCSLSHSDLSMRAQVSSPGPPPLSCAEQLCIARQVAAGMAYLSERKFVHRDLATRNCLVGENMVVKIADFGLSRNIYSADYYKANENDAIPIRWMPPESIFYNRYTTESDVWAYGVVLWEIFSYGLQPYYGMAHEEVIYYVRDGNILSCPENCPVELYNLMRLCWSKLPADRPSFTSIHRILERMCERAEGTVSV
Sequence of Serine/threonine-protein kinase N2 (Homo sapiens) (Q16513 whole entry, looked up): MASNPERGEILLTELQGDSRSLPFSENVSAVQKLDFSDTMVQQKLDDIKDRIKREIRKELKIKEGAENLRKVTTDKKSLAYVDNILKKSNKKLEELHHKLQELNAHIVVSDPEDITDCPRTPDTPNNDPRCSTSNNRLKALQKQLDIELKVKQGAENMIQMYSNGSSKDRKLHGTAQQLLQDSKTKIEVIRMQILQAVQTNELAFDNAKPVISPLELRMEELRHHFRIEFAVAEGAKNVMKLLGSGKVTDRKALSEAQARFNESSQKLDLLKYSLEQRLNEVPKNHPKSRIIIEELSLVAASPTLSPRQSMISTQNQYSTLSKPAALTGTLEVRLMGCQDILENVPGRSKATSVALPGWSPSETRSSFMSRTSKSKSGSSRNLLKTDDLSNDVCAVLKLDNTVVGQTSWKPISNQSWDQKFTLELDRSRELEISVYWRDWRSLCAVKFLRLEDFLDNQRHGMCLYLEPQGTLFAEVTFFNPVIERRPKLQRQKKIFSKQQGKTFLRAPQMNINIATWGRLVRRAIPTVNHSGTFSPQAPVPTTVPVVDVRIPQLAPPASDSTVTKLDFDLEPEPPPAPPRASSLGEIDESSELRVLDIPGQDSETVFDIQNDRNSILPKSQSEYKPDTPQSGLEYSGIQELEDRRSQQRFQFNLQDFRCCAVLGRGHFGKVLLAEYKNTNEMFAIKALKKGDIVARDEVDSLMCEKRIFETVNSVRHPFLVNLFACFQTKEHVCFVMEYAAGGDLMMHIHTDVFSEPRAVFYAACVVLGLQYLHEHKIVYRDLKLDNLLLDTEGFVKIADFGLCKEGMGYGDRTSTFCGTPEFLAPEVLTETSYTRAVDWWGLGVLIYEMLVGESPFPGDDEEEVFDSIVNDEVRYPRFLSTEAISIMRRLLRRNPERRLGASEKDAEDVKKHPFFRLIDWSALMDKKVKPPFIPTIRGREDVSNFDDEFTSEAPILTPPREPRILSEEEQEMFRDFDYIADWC
Sequence of Ribosomal protein S6 kinase beta-1 (Homo sapiens), P23443 [T412E] (P23443 whole entry T412E, looked up, the tested form may be a part): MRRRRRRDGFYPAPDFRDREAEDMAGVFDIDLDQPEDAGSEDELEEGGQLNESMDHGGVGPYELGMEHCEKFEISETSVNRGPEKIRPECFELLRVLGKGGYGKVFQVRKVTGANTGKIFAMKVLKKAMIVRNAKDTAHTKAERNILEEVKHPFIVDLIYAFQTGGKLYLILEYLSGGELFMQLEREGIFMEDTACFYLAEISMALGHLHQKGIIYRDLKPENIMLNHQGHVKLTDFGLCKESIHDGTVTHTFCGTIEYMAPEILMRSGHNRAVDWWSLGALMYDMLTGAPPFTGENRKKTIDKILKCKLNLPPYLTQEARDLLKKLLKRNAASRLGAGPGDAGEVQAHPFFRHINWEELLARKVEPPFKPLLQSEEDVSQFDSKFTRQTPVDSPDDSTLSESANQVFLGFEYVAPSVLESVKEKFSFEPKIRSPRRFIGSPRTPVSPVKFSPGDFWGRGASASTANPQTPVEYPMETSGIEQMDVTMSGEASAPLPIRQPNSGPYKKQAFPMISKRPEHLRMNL
Sequence of Protein kinase C delta type (Homo sapiens) (Q05655 whole entry, looked up): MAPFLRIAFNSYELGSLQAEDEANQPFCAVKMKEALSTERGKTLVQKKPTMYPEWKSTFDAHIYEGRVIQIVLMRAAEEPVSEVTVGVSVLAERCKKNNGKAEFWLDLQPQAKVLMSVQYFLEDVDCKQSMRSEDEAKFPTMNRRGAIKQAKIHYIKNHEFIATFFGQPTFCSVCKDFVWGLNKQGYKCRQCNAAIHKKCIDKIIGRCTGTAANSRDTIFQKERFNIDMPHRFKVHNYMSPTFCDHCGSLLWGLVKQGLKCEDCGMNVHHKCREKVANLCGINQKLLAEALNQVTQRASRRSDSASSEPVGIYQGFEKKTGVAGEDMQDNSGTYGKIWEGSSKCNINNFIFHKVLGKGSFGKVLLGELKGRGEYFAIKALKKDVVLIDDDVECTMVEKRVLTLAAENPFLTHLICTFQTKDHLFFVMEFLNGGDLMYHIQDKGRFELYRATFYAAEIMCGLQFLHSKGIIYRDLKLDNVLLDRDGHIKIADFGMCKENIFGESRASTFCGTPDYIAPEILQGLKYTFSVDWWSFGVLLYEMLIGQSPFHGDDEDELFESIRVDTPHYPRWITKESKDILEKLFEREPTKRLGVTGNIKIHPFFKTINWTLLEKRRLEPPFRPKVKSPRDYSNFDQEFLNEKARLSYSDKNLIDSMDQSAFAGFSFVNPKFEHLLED

SMILES	fold change (FC) [1]	fold change (FC) [2]	fold change (FC) [5]	fold change (FC) [6]	fold change (FC) [7]	fold change (FC) [9]	fold change (FC) [10]	fold change (FC) [11]	fold change (FC) [14]	fold change (FC) [15]	fold change (FC) [16]	fold change (FC) [17]	fold change (FC) [18]	fold change (FC) [21]	fold change (FC) [23]	fold change (FC) [24]	fold change (FC) [25]	Kd [27] [nM]	other results
CN1C[C@H](Nc2nc3cc[nH]c3c(=O)n2C)C[C@H](c2ccc3c(c2)OCCO3)C1	>1.5	>1.5	>1.5	>1.5	>1.5	>1.5	>1.5	>1.5	>1.5	>1.5	>1.5	>1.5	>1.5	>1.5	>1.5	>1.5	>1.5	78	inhibition [3]: inactive; inhibition [4]: inactive; inhibition [8]: inactive; inhibition [12]: inactive; inhibition [13]: inactive; inhibition [19]: inactive; inhibition [20]: inactive; inhibition [22]: inactive; inhibition [26]: inactive; inhibition [28]: inactive; inhibition [29]: inactive; inhibition [30]: inactive
CN1C[C@@H](Nc2nc3cc[nH]c3c(=O)n2C)C[C@@H](c2ccc3c(c2)OCCO3)C1	>1.5	>1.5	>1.5	>1.5	>1.5	>1.5	>1.5	>1.5	>1.5	>1.5	>1.5	>1.5	>1.5	>1.5	>1.5	>1.5	>1.5	> 10000	–
